A short description of data set [1]: Susceptibility of compound to hydrolysis at 37 degrees C at pH 7.4 phosphate buffer. It counts as ADME. In outline: (§1)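 Prodrug (100 μM final, from 1 mM stock in 10% aqueous DMSO) is incubated at 37 °C in pH 7.4 phosphate buffer (150 mM NaCl, 4 mM NaH₂PO₄, 25 mM NaHCO₃) or pH 5.0 acetate (150 mM NaCl, 10 mM NaOAc). Half-life of ester disappearance is found by HPLC as the mean of two determinations.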

Another data set deals with Plasmodium berghei. Briefly: Parasitaemia (%) on day 4 in Plasmodium berghei infected mice (Mus musculus) at 40 mg/kg intraperitoneal dose. The format is functional. Summed up: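 Female Swiss CD-1 mice (four-week-old, 20–25 g, three per group) are infected ip with about 10⁷ P. berghei ANKA 65 parasitized erythrocytes from a donor. On the day of infection they receive 40 mg/kg orally in 100% DMSO, then daily ip for 4 days. Parasitemia is counted daily. Controls get DMSO only.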

Data set [2] relates to Plasmodium falciparum. In words: Effective dose against chloroquine-resistant Plasmodium falciparum FcB1R. The format is functional. The note with it: read-out: ED50. In outline: (§2)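 Asynchronous cultures in human erythrocytes (0.5% parasitemia, 1% hematocrit) received serially diluted drug, DMSO ≤0.1%. After 24 h at 37 °C, 0.5 μCi [3H]hypoxanthine was added and incubation continued another 24 h. Growth inhibition was taken versus drug-free control, ED50 read from the concentration–response curve, and reported as mean of ≥3 independent experiments.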

Data set [3] in a line: Susceptibility of compound to hydrolysis at 37 degrees C for RPMI-10% human serum. It counts as ADME. The note with it: RPMI with 10% human serum. In outline: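 Prodrug (100 μM final, from 1 mM stock in 10% aqueous DMSO) is held in RPMI with 10% human serum at 37 °C and sampled from 0 to 77.5 h. Samples are mixed with EtOH plus internal reference, centrifuged, and the supernatant is analysed by HPLC. Half-life of ester disappearance is the mean of two determinations.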

The nature of data set [4]: Susceptibility of compound to hydrolysis at 37 degrees C at pH 5.0 acetate medium. The format is ADME. In outline:
as §1

The next data set relates to Mus musculus. Briefly: Percentage excess MST, when used as the chlorohydrate in mice infected with Plasmodium berghei (i.p., 40 mg/kg). It counts as functional. The following applies: route intraperitoneal. In outline: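 Female Swiss CD-1 mice (four weeks, 20–25 g), three per group, were infected ip with about 10^7 P. berghei ANKA parasitized erythrocytes. Dosing was 40 mg/kg in 100% DMSO, given orally at infection, then ip over the following 4 days. Parasitemia was counted daily. Activity was scored as percentage excess mean survival time over DMSO-treated infected controls.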

In data set [5] the test system is Plasmodium falciparum. In words: In vitro efficacy for chloroquine-resistant Plasmodium falciparum K1. The format is functional. The note with it: read-out: ED50 (the source's name). Summed up: as §2
Data set [6] deals with Plasmodium falciparum. In words: In vitro efficacy for chloroquine-resistant Plasmodium falciparum W2. The following applies: read-out: ED50 (the source's name). It counts as functional. Summed up:
as §2

Data set [7] has as its system Plasmodium falciparum. In words: In vitro efficacy for chloroquine-sensitive Plasmodium falciparum Thai. The note with it: read-out: ED50 (the source's name).
The subject of data set [8] is Plasmodium falciparum. Briefly: In vitro efficacy for chloroquine-resistant Plasmodium falciparum FcB1. It counts as functional. The note with it: read-out: ED50 (the source's name). Summed up:
as §2

The test system of data set [9] is Plasmodium falciparum. In words: In vitro efficacy for chloroquine-sensitive Plasmodium falciparum D6. The following applies: read-out: ED50 (the source's name).
Data set [10] has as its system Plasmodium falciparum. In words: In vitro efficacy for chloroquine-sensitive Plasmodium falciparum F32. The note with it: read-out: ED50 (the source's name).

`CC1=C(CCCCC(=O)OCc2cc(NC(=O)CN3CCCCC3)cc(Nc3ccnc4cc(Cl)ccc34)c2)C(=O)c2c(O)cccc2C1=O`: the half-life in data set [1], in [3] and in [4] was above 80 h throughout. The Parasitaemia with Plasmodium berghei turned out to be 9%. In addition, the EC50 in the data set with Plasmodium falciparum [2] came out at 28.7 nM. The “Excess MST” value in the data set on Mus musculus worked out at 39%.

On to `CCN(CC)CCCC(C)Nc1ccnc2cc(Cl)ccc12` (configuration not stated) [CHLOROQUINE], for which the EC50 in the data set on Plasmodium falciparum [5] is 183 nM; with Plasmodium falciparum [6] it was 175 nM; in the data set with Plasmodium falciparum [7], 14.3 nM; in the data set on Plasmodium falciparum [8] it was 126 nM; in the data set with Plasmodium falciparum [9], 54 nM; in the data set on Plasmodium falciparum [10], 19 nM.
